# High-throughput results (PubChem)
# Shown are actives, neighbours in structure and some others; about 0.99% of the full set was active somewhere.
# CaV13 FRET inh: Disruptors of the CACNA1D IQ motif to Ca2+-dependent inactivation inhibitor domain association, primary screening, Förster resonance energy transfer in intact living … | HEK cells, CFP/YFP FRET ICDI-IQ, plate reader, 10 min; percent FRET-ratio fall versus neutral wells | inhibition, % at 12.3 µM | AID 743397 | 340,000 tested, 0.098% active;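 active = mean replicate inhibition of at least 30% and at least 1% of replicates passing that level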
# FN deposit inh: fibronectin deposition inhibition; inhibition, % at 12.6 µM; AH1F fibroblasts, Alexa488-fibronectin deposition fluorescence, overnight; 350,000 tested, 0.086% active; AID 743247;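 active = mean inhibition across replicates of 30% or more, regardless of how many single replicates reach that level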
#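 Material – AH1F fibroblast monolayer, labelled fibronectin deposition · Reagent – labelled fibronectin 24 nM · Timing – 1 h adhesion, overnight exposure · Measured by – fluorescence at 485 nm excitation, 525 nm emission · Read-out – inhibition of fibronectin deposition signal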
# GC-A act: GC-A (human) enzyme activation | AID 1671463 | P16066 | activation, % at 10 µM | 370,000 tested, 0.14% active | HEK293 GC-A cells, cGMP TR-FRET, EC30 ANP; 0% at EC30 ANP, 100% saturating ANP; in the data active = activation above about 40%
# NSD2 HMT inh: inhibitors of human histone methyltransferase NSD2; O96028; NSD2 peptide methylation, AlphaScreen, 120 min; inhibition, % at 12.5 µM; 310,000 tested, 0.54% active; in the data active = inhibition above about 50%
# GC-B act: GC-B (human) receptor activation; P20594; HEK293-GC-B cells, CNP EC30, cGMP TR-FRET; 0% at EC30 CNP, 100% saturating CNP; activation, % at 10 µM; 370,000 tested, 0.11% active; AID 1920062;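 active = activation at 10 µM reaching about 35% in either raw or pattern-adjusted values, limit read from the data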
# CASP6 VEID inh: caspase-6 (human) enzyme inhibition; purified caspase-6, Z-VEID-R110 cleavage fluorescence; inhibition, % at 12.5 µM; 350,000 tested, 0.53% active;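 active = mean inhibition across replicates at least about 35%, with every replicate also reaching that limit, limit read from the data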
# Hits are given with their value; - = inactive; . = not tested or not shown; + = active, no number.
SMILES,CaV13 FRET inh,FN deposit inh,GC-A act,NSD2 HMT inh,GC-B act,CASP6 VEID inh
O=C1CCC2=C(CCCC2=O)N1,-,-,-,-,-,-
Cc1cc(C)n(C)c(=O)c1C#N,-,-,-,-,-,-
CCOC(=O)C1=C(C)NC(C)=C(C(=O)OCC)C1C(=O)OCC(=O)NC(C)c1ccccc1 (stereo unspecified),-,-,-,-,-,46.4
COC(=O)c1ccc2nc(-c3ccccc3)c(Cc3ccccc3)n2c1,-,-,-,.,-,-
CCCN1C[C@@H](C)[C@@H](OC)CN(C)C(=O)c2cc(NC(=O)C3CCC3)ccc2OC[C@@H]1C,.,-,.,.,.,.
CCCNC(=O)N1CC2(CCN(CC3CC3)CC2)c2c(n(C)c3cc(OC)ccc23)[C@@H]1CO,.,.,.,.,.,-
CCOC(=O)C1=C(N)Oc2cc(O)ccc2C1c1ccc(C)cc1 (stereo unspecified),-,-,48.6,-,-,-
Cc1ccccc1C1C(C#N)=C2N=C(N)c3ccccc3N2C2=C1C(=O)CCC2 (stereo unspecified),-,-,-,-,38.2,-
COc1cc(N2C(=O)C=CC2=O)c(OC)cc1Cl,-,35,-,.,-,-
O=C(CSc1ncnc2c1oc1ccccc12)Nc1ccccc1F,-,-,63,.,-,-
COCCN(C(=O)c1cc(-c2ccco2)nc2ccccc12)c1c(N)n(Cc2ccccc2)c(=O)[nH]c1=O,-,-,-,-,-,60
C[C@H](CO)N1C[C@H](C)[C@@H](CN(C)S(=O)(=O)c2ccc(Cl)cc2)Oc2ccc(NS(=O)(=O)c3ccc(F)cc3)cc2C1=O,.,.,.,.,.,-
CCCC#Cc1cnc2c(c1)C(=O)N([C@@H](C)CO)C[C@@H](C)[C@@H](CN(C)C(=O)Cc1ccncc1)O2,.,.,.,.,.,-
NS(=O)(=O)c1ccc(CCNC(=O)CCS(=O)(=O)c2ccc(Br)cc2)cc1,-,-,-,-,-,79
COc1ccc(NC(=O)N(C)C[C@H]2OCCCC[C@@H](C)Oc3ccc(N(C)C)cc3C(=O)N([C@@H](C)CO)C[C@@H]2C)cc1,.,.,.,.,.,52
CN1CCN(C(=O)[C@@H]2[C@@H](CO)[C@@H]3Cn4c(cccc4=O)[C@@H]3N2Cc2cc(F)ccc2F)CC1,.,-,.,.,.,-
O=C(NCc1ccco1)c1ccc(C(=O)NCc2ccco2)cc1,-,-,-,-,-,40
CC(=O)Nc1cccc(Oc2ncnc3scc(-c4ccccc4)c23)c1,-,-,-,-,46,.
CC(C)NC(=O)N(C)C[C@H]1OCCCC[C@H](C)Oc2ccc(NS(=O)(=O)c3cccs3)cc2C(=O)N([C@@H](C)CO)C[C@H]1C,.,-,.,.,.,-
Cc1ccc(NC2(C(N)=O)CCCC2)cc1,-,-,-,-,-,-
Oc1ccc(C2N=C(c3ccccc3)NC(c3ccccc3)=N2)cc1,-,.,-,-,34.3,.
N=C1/C(=C\c2coc3ccc(O)cc3c2=O)C(=O)N=C2SC=CN12,-,-,-,-,-,42
COc1ccc(S(=O)(=O)/N=C2/NC(=O)/C(=C/c3ccco3)S2)cc1,-,-,-,-,-,62.4
CCOC(=O)C1=C(C)NC(C)=C(C(=O)OCC)C1C(=O)OCC(=O)NCc1ccccc1,-,-,-,-,-,-
COc1cccc(C(NC(=O)C2CCN(CCCOc3ccccc3)CC2)c2ccccn2)c1 (stereo unspecified),-,-,-,-,-,38
SMILES,CaV13 FRET inh,FN deposit inh,GC-A act,NSD2 HMT inh,GC-B act,CASP6 VEID inh
O=C(CN1CCCC1)N1c2ccccc2Sc2ccc(C(F)(F)F)cc21,-,.,-,-,-,.
CCn1c(CNC(=O)COc2ccc(C(C)C)cc2)nnc1SCC(=O)Nc1ccccc1F,.,.,-,-,-,53.3
Nn1cnnc1N/N=C/c1ccc(F)cc1,-,-,-,-,-,-
NNC(=O)CC1=NNC(=O)C1,-,-,-,-,-,40
CCC(C)n1c(=N)c(C#N)cc2c(=O)n3cc(C)ccc3nc21 (stereo unspecified),57,-,-,-,-,-
CC1OC(OCC2OC(Oc3c(-c4ccc(O)cc4)oc4cc(O)cc(O)c4c3=O)C(O)C(O)C2O)C(O)C(O)C1O (stereo unspecified),.,.,-,.,-,54
Cc1cc(C(=O)COC(=O)c2ccc(F)cc2)c(C)n1C,-,-,-,-,-,-
OCCN1CCN(c2ncnc3c2sc2nc(N4CCOCC4)c4c(c23)CCC4)CC1,-,.,-,-,-,.
CCn1c(CNC(=O)COc2ccc(C(C)C)cc2)nnc1SCC(=O)Nc1ccccc1C(C)C,-,.,-,-,-,.
CCOC(=O)CC1C(=O)NCCN1S(=O)(=O)c1cccc(C(F)(F)F)c1 (stereo unspecified),.,.,-,-,-,41.9
CCO[C@@H]1OC(C(=O)N2CCCC2)=C[C@H](C2CCCCC2)[C@H]1CCCO,.,.,.,.,.,-
Cc1ccc(S(=O)(=O)Nc2ccc3c(c2)C(=O)N([C@H](C)CO)C[C@@H](C)[C@H](CN(C)S(=O)(=O)c2ccc(Cl)cc2)O3)cc1,.,.,.,.,.,-
C[C@@H]1CCCCO[C@@H](CN(C)Cc2ccncc2)[C@H](C)CN([C@@H](C)CO)C(=O)c2cc(NC(=O)Nc3ccc(F)cc3)ccc2O1,.,-,.,.,.,.
COCCCN(C(=O)c1ccc2ccccc2n1)c1c(N)n(Cc2ccccc2)c(=O)[nH]c1=O,-,37,-,-,-,-
Nc1ccccc1Sc1ccccc1[N+](=O)[O-],-,-,-,-,-,.
CC1=NN(c2nc(N)nc(/C(C#N)=C/c3ccc([N+](=O)[O-])o3)n2)C(C)(C)C1,-,-,46,.,41,-
COc1ccc([N+](=O)[O-])cc1NS(=O)(=O)c1cc(C(=O)N2CCN(C)CC2)ccc1OC,-,-,-,-,-,-
O=C(Nc1cccc(Oc2ccc(C(=O)O)c(C(=O)O)c2)c1)c1ccc(-c2ccccc2)cc1,-,-,-,-,-,42.0
COc1ccc(NC(=O)c2nc(S(=O)(=O)Cc3cccc(C)c3)ncc2Cl)c(OC)c1,-,48,-,-,-,-
O=C1C2=C(c3ccccc31)[N+](=O)[C@@H]1CCCC[C@@H]1N2[O-],-,.,-,-,-,63
O=C1N=C(N2CCOCC2)SC1=Cc1ccco1,-,-,-,-,-,-
Cc1cc(C)cc(C(=O)OCC(=O)NCc2ccco2)c1,-,-,-,-,-,51
